Data: ChEMBL document CHEMBL2086252, “Syntheses and evaluation of anticonvulsant activity of novel branched alkyl carbamates” (J Med Chem, 2012)
Activity calls are given as the source filed them.

Experiments:
Mus musculus [1] = assay: Anticonvulsant activity in albino CF1 mouse assessed as protection against maximal electroshock-induced seizures at 100 mg/kg, ip after 0.5 hrs; assay type: functional, organism-based; parameters: dose 100 mg/kg
In short: (§1)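 Mice dosed ip at 30, 100 or 300 mg/kg, then tested 0.5 h and 4 h after administration in the MES or scMet test. Protection was recorded as animals protected over animals tested. Neurotoxicity was recorded as motor impairment or sedation, as animals affected over animals tested.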

Rattus norvegicus [2] = assay: Neurotoxicity in pilocarpine-induced status epilepticus Sprague-Dawley albino rat model assessed as minimal motor impairment at 100 mg/kg, ip after 0.5 hrs by rotarod test; assay type: toxicity, organism-based; parameters: dose 100 mg/kg, route intraperitoneal; conditions: in vivo
Rattus norvegicus [3] = assay: Neurotoxicity in pilocarpine-induced status epilepticus Sprague-Dawley albino rat model assessed as minimal motor impairment at 30 mg/kg, ip after 2 hrs by rotarod test; assay type: toxicity, organism-based; parameters: dose 30 mg/kg, route intraperitoneal; conditions: in vivo
In short: (§2)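 Rat pilocarpine status epilepticus model: test carbamate given at 0 or 30 min after the first observed Racine stage 3 motor seizure, which marks SE onset. Neurotoxicity was scored within the same model.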

Rattus norvegicus [4] = assay: Anticonvulsant activity in Sprague-Dawley albino rat assessed as protection against pilocarpine-induced status epilepticus at 65 mg/kg, ip; assay type: functional, organism-based; parameters: dose 65 mg/kg
In short: (§3)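 Pilocarpine status epilepticus model in rats. Number and severity of convulsive seizures were observed behaviourally.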

Rattus norvegicus [5] = assay: Neurotoxicity in pilocarpine-induced status epilepticus Sprague-Dawley albino rat model assessed as minimal motor impairment at 300 mg/kg, ip after 0.25 hr by rotarod test; assay type: toxicity, organism-based; parameters: dose 300 mg/kg, route intraperitoneal; conditions: in vivo; in short: as §2
Mus musculus [6] = assay: Neurotoxicity in albino CF1 mouse assessed as minimal motor impairment at 300 mg/kg, ip after 4 hrs by rotarod test; assay type: toxicity, organism-based; parameters: dose 300 mg/kg, route intraperitoneal; conditions: in vivo; in short: as §1
Rattus norvegicus [7] = assay: Neurotoxicity in pilocarpine-induced status epilepticus Sprague-Dawley albino rat model assessed as minimal motor impairment at 100 mg/kg, ip after 4 hrs by rotarod test; assay type: toxicity, organism-based; parameters: dose 100 mg/kg, route intraperitoneal; conditions: in vivo
Rattus norvegicus [8] = assay: Neurotoxicity in pilocarpine-induced status epilepticus Sprague-Dawley albino rat model assessed as minimal motor impairment at 100 mg/kg, ip after 1 hr by rotarod test; assay type: toxicity, organism-based; parameters: dose 100 mg/kg, route intraperitoneal; conditions: in vivo
Rattus norvegicus [9] = assay: Anticonvulsant activity in Sprague-Dawley albino rat assessed as protection against maximal electroshock-induced seizures at 30 mg/kg, po after 4 hrs; assay type: functional, organism-based; parameters: dose 30 mg/kg
In short: (§4)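 Rats dosed orally. Anti-MES protection was scored as animals protected over animals tested at each time after dosing. Neurotoxicity was scored as motor impairment or sedation, as animals affected over animals tested.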

Rattus norvegicus [10] = assay: Neurotoxicity in pilocarpine-induced status epilepticus Sprague-Dawley albino rat model assessed as minimal motor impairment at 160 mg/kg, ip after 0.5 hrs by rotarod test; assay type: toxicity, organism-based; parameters: dose 160 mg/kg, route intraperitoneal; conditions: in vivo
Rattus norvegicus [11] = assay: Anticonvulsant activity in ip dosed Sprague-Dawley albino rat assessed as protection against pilocarpine-induced status epilepticus after 0.5 hrs; assay type: functional; in short: as §3
Rattus norvegicus [12] = assay: Neurotoxicity in Sprague-Dawley albino rat assessed as minimal motor impairment at 30 mg/kg, po by rotarod test; assay type: toxicity, organism-based; parameters: dose 30 mg/kg, route oral; conditions: in vivo; in short: as §4
Mus musculus [13] = assay: Neurotoxicity in albino CF1 mouse assessed as minimal motor impairment at 30 mg/kg, ip after 4 hrs by rotarod test; assay type: toxicity, organism-based; parameters: dose 30 mg/kg, route intraperitoneal; conditions: in vivo; in short: as §1
Mus musculus [14] = assay: Neurotoxicity in albino CF1 mouse assessed as minimal motor impairment at 100 mg/kg, ip after 0.5 hrs by rotarod test; assay type: toxicity, organism-based; parameters: dose 100 mg/kg, route intraperitoneal; conditions: in vivo; in short: as §1
Mus musculus [15] = assay: Neurotoxicity in albino CF1 mouse assessed as minimal motor impairment at 100 mg/kg, ip after 4 hrs by rotarod test; assay type: toxicity, organism-based; parameters: dose 100 mg/kg, route intraperitoneal; conditions: in vivo; in short: as §1
Mus musculus [16] = assay: Anticonvulsant activity in ip dosed albino CF-1 mouse assessed as protection against 6 Hz psychomotor seizure; assay type: functional; conditions: albino CF-1, ip
In short: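 Quantitative testing: rats dosed orally or ip in MES and scMet tests, and mice dosed ip, including the 6 Hz (32 mA) psychomotor seizure test. ED50 and TD50 were reported in mg/kg with ranges in parentheses. Protective index was calculated as TD50/ED50.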

Mus musculus [17] = assay: Anticonvulsant activity in albino CF1 mouse assessed as protection against subcutaneous metrazol-induced seizures at 30 mg/kg, ip after 0.5 hrs; assay type: functional, organism-based; parameters: dose 30 mg/kg; in short: as §1
Mus musculus [18] = assay: Protective index, ratio of TD50 for ip dosed albino CF1 mouse by rotarod test to ED50 for ip dosed albino CF1 mouse by 6 Hz psychomotor seizure test; assay type: functional
In short: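 Protective index calculated as TD50/ED50, with TD50 and ED50 taken from the same species and dosing route.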

Mus musculus [19] = assay: Anticonvulsant activity in albino CF1 mouse assessed as protection against subcutaneous metrazol-induced seizures at 100 mg/kg, ip after 4 hrs; assay type: functional, organism-based; parameters: dose 100 mg/kg; in short: as §1
Rattus norvegicus [20] = assay: Neurotoxicity in pilocarpine-induced status epilepticus Sprague-Dawley albino rat model assessed as minimal motor impairment at 30 mg/kg, ip after 4 hrs by rotarod test; assay type: toxicity, organism-based; parameters: dose 30 mg/kg, route intraperitoneal; conditions: in vivo; in short: as §2
Mus musculus [21] = assay: Neurotoxicity in albino CF1 mouse assessed as minimal motor impairment at 30 mg/kg, ip after 0.5 hrs by rotarod test; assay type: toxicity, organism-based; parameters: dose 30 mg/kg, route intraperitoneal; conditions: in vivo; in short: as §1
Rattus norvegicus [22] = assay: Neurotoxicity in pilocarpine-induced status epilepticus Sprague-Dawley albino rat model assessed as minimal motor impairment at 100 mg/kg, ip after 2 hrs by rotarod test; assay type: toxicity, organism-based; parameters: dose 100 mg/kg, route intraperitoneal; conditions: in vivo
Rattus norvegicus [23] = assay: Neurotoxicity in pilocarpine-induced status epilepticus Sprague-Dawley albino rat model assessed as minimal motor impairment at 30 mg/kg, ip after 1 hr by rotarod test; assay type: toxicity, organism-based; parameters: dose 30 mg/kg, route intraperitoneal; conditions: in vivo; in short: as §2
Rattus norvegicus [24] = assay: Neurotoxicity in pilocarpine-induced status epilepticus Sprague-Dawley albino rat model assessed as minimal motor impairment at 30 mg/kg, ip after 0.5 hrs by rotarod test; assay type: toxicity, organism-based; parameters: dose 30 mg/kg, route intraperitoneal; conditions: in vivo; in short: as §2
Rattus norvegicus [25] = assay: Anticonvulsant activity in Sprague-Dawley albino rat assessed as protection against maximal electroshock-induced seizures at 30 mg/kg, po after 30 mins; assay type: functional, organism-based; parameters: dose 30 mg/kg; in short: as §4
Rattus norvegicus [26] = assay: Neurotoxicity in pilocarpine-induced status epilepticus Sprague-Dawley albino rat model assessed as minimal motor impairment at 300 mg/kg, ip after 0.5 hrs by rotarod test; assay type: toxicity, organism-based; parameters: dose 300 mg/kg, route intraperitoneal; conditions: in vivo; in short: as §2
Mus musculus [27] = assay: Anticonvulsant activity in albino CF1 mouse assessed as protection against maximal electroshock-induced seizures at 30 mg/kg, ip after 4 hrs; assay type: functional, organism-based; parameters: dose 30 mg/kg; in short: as §1
Rattus norvegicus [28] = assay: Neurotoxicity in pilocarpine-induced status epilepticus Sprague-Dawley albino rat model assessed as minimal motor impairment at 50 mg/kg, ip after 0.5 hrs by rotarod test; assay type: toxicity, organism-based; parameters: dose 50 mg/kg, route intraperitoneal; conditions: in vivo; in short: as §2
Mus musculus [29] = assay: Anticonvulsant activity in albino CF1 mouse assessed as protection against maximal electroshock-induced seizures at 100 mg/kg, ip after 4 hrs; assay type: functional, organism-based; parameters: dose 100 mg/kg; in short: as §1
Rattus norvegicus [30] = assay: Anticonvulsant activity in Sprague-Dawley albino rat assessed as protection against maximal electroshock-induced seizures at 30 mg/kg, po after 2 hrs; assay type: functional, organism-based; parameters: dose 30 mg/kg; in short: as §4
Mus musculus [31] = assay: Anticonvulsant activity in albino CF1 mouse assessed as protection against maximal electroshock-induced seizures at 300 mg/kg, ip after 4 hrs; assay type: functional, organism-based; parameters: dose 300 mg/kg; in short: as §1
Mus musculus [32] = assay: Anticonvulsant activity in albino CF1 mouse assessed as protection against maximal electroshock-induced seizures at 30 mg/kg, ip after 0.5 hrs; assay type: functional, organism-based; parameters: dose 30 mg/kg; in short: as §1
Mus musculus [33] = assay: Anticonvulsant activity in albino CF1 mouse assessed as protection against subcutaneous metrazol-induced seizures at 100 mg/kg, ip after 0.5 hrs; assay type: functional, organism-based; parameters: dose 100 mg/kg; in short: as §1
Rattus norvegicus [34] = assay: Neurotoxicity in pilocarpine-induced status epilepticus Sprague-Dawley albino rat model assessed as minimal motor impairment at 30 mg/kg, ip after 0.25 hr by rotarod test; assay type: toxicity, organism-based; parameters: dose 30 mg/kg, route intraperitoneal; conditions: in vivo; in short: as §2
Mus musculus [35] = assay: Anticonvulsant activity in albino CF1 mouse assessed as protection against subcutaneous metrazol-induced seizures at 300 mg/kg, ip after 4 hrs; assay type: functional, organism-based; parameters: dose 300 mg/kg; in short: as §1
Mus musculus [36] = assay: Anticonvulsant activity in albino CF1 mouse assessed as protection against subcutaneous metrazol-induced seizures at 30 mg/kg, ip after 4 hrs; assay type: functional, organism-based; parameters: dose 30 mg/kg; in short: as §1
Rattus norvegicus [37] = assay: Anticonvulsant activity in Sprague-Dawley albino rat assessed as protection against maximal electroshock-induced seizures at 30 mg/kg, po after 1 hr; assay type: functional, organism-based; parameters: dose 30 mg/kg; in short: as §4
Rattus norvegicus [38] = assay: Neurotoxicity in pilocarpine-induced status epilepticus Sprague-Dawley albino rat model assessed as minimal motor impairment at 100 mg/kg, ip after 0.25 hr by rotarod test; assay type: toxicity, organism-based; parameters: dose 100 mg/kg, route intraperitoneal; conditions: in vivo
Rattus norvegicus [39] = assay: Anticonvulsant activity in Sprague-Dawley albino rat assessed as protection against maximal electroshock-induced seizures at 30 mg/kg, po after 15 mins; assay type: functional, organism-based; parameters: dose 30 mg/kg; in short: as §4

CC(C)C(COC(N)=O)C(C)C
inactive: Activity (Mus musculus [1]) | Activity (Rattus norvegicus [9]) | Activity (Mus musculus [17]) | Activity (Mus musculus [19]) | Activity (Rattus norvegicus [25]) | Activity (Mus musculus [27]) | Activity (Mus musculus [29]) | Activity (Rattus norvegicus [30]) | Activity (Mus musculus [31]) | Activity (Mus musculus [32]) | Activity (Mus musculus [33]) | Activity (Mus musculus [35]) | Activity (Mus musculus [36]) | Activity (Rattus norvegicus [37]) | Activity (Rattus norvegicus [39])
94 mg/kg: ED50 (Rattus norvegicus [11])
3.4: Ratio TD50/ED50 (Mus musculus [18])
Non-toxic: Activity (Rattus norvegicus [3]) | Activity (Mus musculus [6]) | Activity (Rattus norvegicus [7]) | Activity (Rattus norvegicus [8]) | Activity (Rattus norvegicus [12]) | Activity (Mus musculus [13]) | Activity (Mus musculus [14]) | Activity (Mus musculus [15]) | Activity (Rattus norvegicus [20]) | Activity (Mus musculus [21]) | Activity (Rattus norvegicus [22]) | Activity (Rattus norvegicus [23]) | Activity (Rattus norvegicus [24]) | Activity (Rattus norvegicus [28]) | Activity (Rattus norvegicus [34])
41 mg/kg: ED50 (Mus musculus [16])
Toxic: Activity (Rattus norvegicus [2]) | Activity (Rattus norvegicus [5]) | Activity (Rattus norvegicus [10]) | Activity (Rattus norvegicus [26]) | Activity (Rattus norvegicus [38])
active: Activity (Rattus norvegicus [4])
184 mg/kg: ED97 (Rattus norvegicus [11])
